From ChEMBL document CHEMBL5653606 (J Pharmacol Exp Ther, 2011) come the findings set out here.

Structures are written as SMILES. Calls of active or inactive are those of the source.

Data set [1] deals with Mus musculus. In words: In vivo inhibition of rhodamine-azide tagged FAAH expressed in mouse brain at 1 mg/kg, po by CC-ABPP method based in-gel fluorescence scanning analysis. The data set is classed as functional, organism-based.
Data set [2] concerns the target T1, Fatty-acid amide hydrolase 1 (Rattus norvegicus) (UniProt P97612).
T1 sequence (whole entry): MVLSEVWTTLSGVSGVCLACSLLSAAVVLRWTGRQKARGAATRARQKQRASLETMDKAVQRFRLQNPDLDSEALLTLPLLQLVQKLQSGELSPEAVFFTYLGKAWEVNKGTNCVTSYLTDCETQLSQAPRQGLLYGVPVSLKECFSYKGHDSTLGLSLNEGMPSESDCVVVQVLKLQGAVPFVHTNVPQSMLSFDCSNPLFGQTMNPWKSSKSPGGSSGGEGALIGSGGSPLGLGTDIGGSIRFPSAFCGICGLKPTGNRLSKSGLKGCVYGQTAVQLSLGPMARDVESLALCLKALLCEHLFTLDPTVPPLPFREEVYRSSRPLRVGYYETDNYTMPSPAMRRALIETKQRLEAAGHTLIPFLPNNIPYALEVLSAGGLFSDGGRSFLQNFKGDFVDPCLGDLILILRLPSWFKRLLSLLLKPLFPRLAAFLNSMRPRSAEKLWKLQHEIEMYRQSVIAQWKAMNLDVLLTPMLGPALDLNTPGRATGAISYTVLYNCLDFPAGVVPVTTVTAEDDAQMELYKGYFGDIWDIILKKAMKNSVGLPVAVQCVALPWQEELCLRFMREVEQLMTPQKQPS
In words: In vivo inhibition of FAAH in CFA induced Sprague-Dawley rat WBC at 0.1 to 10 mg/kg, po relative to control. The data set is classed as functional, organism-based. The following applies: dose 0.1-10 mg/kg. The gist of the method: (§1)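 Brain and blood leukocyte membrane fractions from CFA rats after oral dosing. FAAH activity measured with 3H-labeled AEA substrate, quantifying released 3H-ethanolamine; n = 3 rats/group. Time course sampled at 1, 2, 4, 8, 24 h after 1 mg/kg.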

Data set [3] deals with Rattus norvegicus. In words: Antihyperalgesic activity in CFA induced Sprague-Dawley rat assessed as inhibition of mechanical allodynia at 0.1 mg/kg, po measured for 4 hrs by von frey test. It counts as functional, organism-based. The gist of the method: (§2)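 Male Sprague-Dawley rats (200–250 g) given 150 μl CFA (1 mg/ml in mineral oil) intraplantar in the hind paw. Mechanical paw withdrawal thresholds read with Von Frey hairs on day 5 postinjection. Dosed orally as nanocrystalline suspension in 2% polyvinylpyrrolidone/0.15% SDS in water, 10 ml/kg. PWTs taken 4 h postdose for dose-response, or at 1, 2, 4, 8, 24 h for time course.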

The target in data set [4] is T1, Fatty-acid amide hydrolase 1 (Rattus norvegicus). In words: In vivo inhibition of FAAH in CFA induced Sprague-Dawley rat plasma at 1 mg/kg, po measured for 1 to 24 hrs. It counts as functional, organism-based. The following applies: time 1-24 hrs.
Data set [5] shares this target. In words: In vivo inhibition of FAAH in CFA induced Sprague-Dawley rat WBC assessed as elevation of AEA level at 0.1 to 10 mg/kg, po using 3H-labeled AEA as substrate. The following applies: dose 0.1-10 mg/kg. It counts as functional, organism-based.
Data set [6] addresses T2, Fatty-acid amide hydrolase 1 (Rattus norvegicus, UniProt P97612).
T2 sequence (P97612 whole entry): T1 sequence (whole entry)
In words: Inhibition of rat FAAH assessed as kinact/Ki ratio incubated for 30 min in presence of glutamate dehydrogenase by 384-well format microplate reader assay.

The test system of data set [7] is Rattus norvegicus. In words: Antihyperalgesic activity in CFA induced Sprague-Dawley rat assessed as inhibition of mechanical allodynia at 0.003 to 10 mg/kg, po measured for 4 hrs by von frey test. The settings on record: dose 0.003-10 mg/kg. It counts as functional, organism-based. The gist of the method: as §2
Data set [8] has as its target T3, Fatty-acid amide hydrolase 1 (Homo sapiens, UniProt O00519).
T3 sequence (O00519 whole entry): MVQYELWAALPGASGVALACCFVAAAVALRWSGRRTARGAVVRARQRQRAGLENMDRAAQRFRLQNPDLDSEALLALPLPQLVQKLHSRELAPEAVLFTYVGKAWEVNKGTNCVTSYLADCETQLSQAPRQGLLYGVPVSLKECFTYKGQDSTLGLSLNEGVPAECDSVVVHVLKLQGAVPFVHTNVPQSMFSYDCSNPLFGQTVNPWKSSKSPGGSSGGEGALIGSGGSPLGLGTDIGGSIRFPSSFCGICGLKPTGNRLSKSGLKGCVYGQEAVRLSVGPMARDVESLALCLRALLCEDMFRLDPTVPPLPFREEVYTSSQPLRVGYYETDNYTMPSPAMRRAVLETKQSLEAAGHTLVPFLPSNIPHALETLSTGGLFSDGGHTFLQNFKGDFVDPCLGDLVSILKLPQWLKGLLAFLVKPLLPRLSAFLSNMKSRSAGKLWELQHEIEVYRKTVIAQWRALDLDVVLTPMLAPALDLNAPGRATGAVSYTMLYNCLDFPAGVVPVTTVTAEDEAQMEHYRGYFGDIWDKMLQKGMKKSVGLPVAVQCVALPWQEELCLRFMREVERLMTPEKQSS
In words: Inhibition of human FAAH assessed as kinact/Ki ratio incubated for 30 min in presence of glutamate dehydrogenase by 384-well format microplate reader assay.

Data set [9] can be described thus: Plasma concentration in CFA induced Sprague-Dawley rat at 0.1 mg/kg, po by LC/MS analysis. The data set is classed as ADME, organism-based. The settings on record: in vivo.
The subject of data set [10] is Mus musculus. In words: Antinociceptive activity in C57BL6/J mouse assessed as effect in body temperature at 1 to 10 mg/kg, po administered for 4 hrs. It counts as functional, organism-based. The following applies: dose 1-10 mg/kg. The essentials:
(§3)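 Male C57BL/6J mice, 7 weeks old, n = 8/group, dosed orally at 1 or 10 mg/kg in PEG 300 (4 ml/kg). Tetrad tested 4 h postdose: locomotor activity, tail-immersion thermal nociception, catalepsy (assessed 60 s), body temperature. Means ± S.E.M. versus vehicle.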

Data set [11] deals with T1, Fatty-acid amide hydrolase 1 (Rattus norvegicus). The data set can be described thus: In vivo inhibition of FAAH in CFA induced Sprague-Dawley rat brain at 1 mg/kg, po measured for 1 to 24 hrs. The data set is classed as functional, organism-based. The settings on record: time 1-24 hrs. The essentials: as §1
A short description of data set [12]: Oral bioavailability in dog. It counts as ADME, organism-based, Canis lupus familiaris. The following applies: in vivo.
Data set [13] relates to Rattus norvegicus. The data set can be described thus: Antihyperalgesic activity in CFA induced Sprague-Dawley rat assessed as partial reduction of mechanical allodynia at 3 mg/kg, po in presence of CB1 antagonist SR141716 by von frey test. The data set is classed as functional, organism-based. The essentials: as §2
The subject of data set [14] is Mus musculus. The data set can be described thus: Antinociceptive activity in C57BL6/J mouse assessed as thermal tail immersion at 1 to 10 mg/kg, po administered for 4 hrs. It counts as functional, organism-based. The settings on record: dose 1-10 mg/kg. The essentials: as §3

In general, inhibition refers to the percentage by which the read-out fell short of the control. For orientation: IC50 means the point on the concentration scale where inhibition reaches its midpoint. For orientation: bioavailability means dose-corrected exposure relative to a reference, in per cent. Low values mean little systemic uptake, high ones much systemic uptake. On to `O=C(Nc1cccnn1)N1CCC(=Cc2cccc(Oc3ccc(C(F)(F)F)cn3)c2)CC1`, for which the inhibition entry (with Mus musculus [1]; in data set [4]; in data set [5]; in data set [11]) was “Active” throughout. This compound returned an inhibition in [2] of 98%. In addition, the outcome in the data set on Rattus norvegicus [3], in the data set with Rattus norvegicus [7] and in the data set on Rattus norvegicus [13] was Active. For the same compound, the IC50 is 11.1 nM in data set [6] and 10.7 nM in data set [8]. The concentration in data set [9] was 34.7 nM. The Activity entry in the data set with Mus musculus [10] was “Non-Toxic”; in the data set with Mus musculus [14] it was “Toxic”. This compound also yielded a bioavailability in [12] of 58%.
